Measured values as given in ChEMBL document CHEMBL5390275, “Molecular Graph-Based Deep Learning Algorithm Facilitates an Imaging-Based Strategy for Rapid Discovery of Small Molecules Modulating Biomolecular Condensates” (J Med Chem, 2023).
Active and inactive are the calls of the source. The calls are words filed in the database; no cut-off is given here.

Key:
[1] = biological target: TAR DNA-binding protein 43 (Homo sapiens) (UniProt Q13148); assay: Inhibition of human TDP-43 in human SH-SY5Y cells assessed a splicing changes in normal STMN2 mRNA at 10 uM incubated for 24 hrs by qPCR analysis; type: cell-based
TAR DNA-binding protein 43 (Homo sapiens), sequence (Q13148 whole entry, canonical isoform): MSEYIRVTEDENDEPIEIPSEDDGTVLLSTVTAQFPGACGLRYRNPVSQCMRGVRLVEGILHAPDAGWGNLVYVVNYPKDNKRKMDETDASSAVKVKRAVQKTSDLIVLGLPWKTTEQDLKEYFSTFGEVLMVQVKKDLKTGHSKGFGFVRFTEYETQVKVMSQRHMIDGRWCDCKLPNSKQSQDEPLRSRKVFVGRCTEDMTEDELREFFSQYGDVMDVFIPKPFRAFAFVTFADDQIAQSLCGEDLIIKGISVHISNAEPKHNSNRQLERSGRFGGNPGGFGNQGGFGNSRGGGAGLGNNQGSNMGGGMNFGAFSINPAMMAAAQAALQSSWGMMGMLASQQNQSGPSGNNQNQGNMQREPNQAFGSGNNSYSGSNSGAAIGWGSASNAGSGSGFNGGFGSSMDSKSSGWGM
How it was run: (§1)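 SH-SY5Y neuron-like cells (DMEM/F12, 10% FBS) given compound at 10uM final for 24 h; total RNA then harvested and normal and cryptic spliced STMN2 mRNA quantified by real-time PCR.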

DLD-1 [2] = assay: Inhibition of sodium arsenite induced stress granule formation in human DLD-1 cells at 10 uM incubated for 24 hrs followed by sodium arsenite stimulation for 1 hr by G3BP1 staining based immunostaining analysis; type: functional, cell-based
How it was run: (§2)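 DLD1 cells on glass-bottom plates treated with compound at 10uM for 24 h, then 250uM sodium arsenite for 1 h; DMSO control. Fixed in 4% PFA 10 min RT, permeabilized, blocked (5% BSA, 0.1% Triton X-100), stained with anti-G3BP1 and anti-NPM1 (1:100, 1 h RT), secondaries 1:1000 30 min, DAPI; spinning-disc confocal max-projection images analysed.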

[3] = tested on: TAR DNA-binding protein 43 (Homo sapiens), Q13148 [K181E]; assay: Inhibition of doxycycline induced TDP-43 K181E mutant anisosomes formation in human U2OS cells expressing ALS-causing TDP-43 K181E mutant anisosomes assessed as change in TDP-43 droplets morphology at 1 to 10 uM incubated for 24 hrs by fluorescence imaging analysis; type: cell-based; conditions: dose 1-10 µM
TAR DNA-binding protein 43 (Homo sapiens), Q13148 [K181E], sequence (Q13148 whole entry K181E): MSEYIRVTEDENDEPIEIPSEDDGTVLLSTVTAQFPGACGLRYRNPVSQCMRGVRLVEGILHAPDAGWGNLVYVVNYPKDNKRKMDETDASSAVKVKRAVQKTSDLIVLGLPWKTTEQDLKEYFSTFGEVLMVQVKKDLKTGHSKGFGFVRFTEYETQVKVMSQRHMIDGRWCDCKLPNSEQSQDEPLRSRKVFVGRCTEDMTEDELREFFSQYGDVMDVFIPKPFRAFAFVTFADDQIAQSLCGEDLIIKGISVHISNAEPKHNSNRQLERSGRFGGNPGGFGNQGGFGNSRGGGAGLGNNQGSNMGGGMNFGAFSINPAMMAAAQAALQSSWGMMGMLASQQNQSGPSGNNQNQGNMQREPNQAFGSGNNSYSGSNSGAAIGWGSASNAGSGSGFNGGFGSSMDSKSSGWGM
How it was run: (§3)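 U2OS cells stably expressing inducible TDP-43 K181E or NCOR2 anisosomes, treated with compound for 24 h (10uM, or a concentration series), then fixed and imaged; fraction of demixing cells quantified from fluorescent images.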

[4] = biological target: Nuclear receptor corepressor 2 (Homo sapiens) (UniProt Q9Y618); assay: Inhibition of doxycycline induced NCOR2 anisosomes formation in human U2OS cells expressing ALS-causing NCOR2 anisosomes assessed as change in NCOR2 droplets morphology at 10 uM incubated for 24 hrs by fluorescence imaging analysis; type: cell-based; how it was run: as §3
Nuclear receptor corepressor 2 (Homo sapiens), sequence (Q9Y618 whole entry): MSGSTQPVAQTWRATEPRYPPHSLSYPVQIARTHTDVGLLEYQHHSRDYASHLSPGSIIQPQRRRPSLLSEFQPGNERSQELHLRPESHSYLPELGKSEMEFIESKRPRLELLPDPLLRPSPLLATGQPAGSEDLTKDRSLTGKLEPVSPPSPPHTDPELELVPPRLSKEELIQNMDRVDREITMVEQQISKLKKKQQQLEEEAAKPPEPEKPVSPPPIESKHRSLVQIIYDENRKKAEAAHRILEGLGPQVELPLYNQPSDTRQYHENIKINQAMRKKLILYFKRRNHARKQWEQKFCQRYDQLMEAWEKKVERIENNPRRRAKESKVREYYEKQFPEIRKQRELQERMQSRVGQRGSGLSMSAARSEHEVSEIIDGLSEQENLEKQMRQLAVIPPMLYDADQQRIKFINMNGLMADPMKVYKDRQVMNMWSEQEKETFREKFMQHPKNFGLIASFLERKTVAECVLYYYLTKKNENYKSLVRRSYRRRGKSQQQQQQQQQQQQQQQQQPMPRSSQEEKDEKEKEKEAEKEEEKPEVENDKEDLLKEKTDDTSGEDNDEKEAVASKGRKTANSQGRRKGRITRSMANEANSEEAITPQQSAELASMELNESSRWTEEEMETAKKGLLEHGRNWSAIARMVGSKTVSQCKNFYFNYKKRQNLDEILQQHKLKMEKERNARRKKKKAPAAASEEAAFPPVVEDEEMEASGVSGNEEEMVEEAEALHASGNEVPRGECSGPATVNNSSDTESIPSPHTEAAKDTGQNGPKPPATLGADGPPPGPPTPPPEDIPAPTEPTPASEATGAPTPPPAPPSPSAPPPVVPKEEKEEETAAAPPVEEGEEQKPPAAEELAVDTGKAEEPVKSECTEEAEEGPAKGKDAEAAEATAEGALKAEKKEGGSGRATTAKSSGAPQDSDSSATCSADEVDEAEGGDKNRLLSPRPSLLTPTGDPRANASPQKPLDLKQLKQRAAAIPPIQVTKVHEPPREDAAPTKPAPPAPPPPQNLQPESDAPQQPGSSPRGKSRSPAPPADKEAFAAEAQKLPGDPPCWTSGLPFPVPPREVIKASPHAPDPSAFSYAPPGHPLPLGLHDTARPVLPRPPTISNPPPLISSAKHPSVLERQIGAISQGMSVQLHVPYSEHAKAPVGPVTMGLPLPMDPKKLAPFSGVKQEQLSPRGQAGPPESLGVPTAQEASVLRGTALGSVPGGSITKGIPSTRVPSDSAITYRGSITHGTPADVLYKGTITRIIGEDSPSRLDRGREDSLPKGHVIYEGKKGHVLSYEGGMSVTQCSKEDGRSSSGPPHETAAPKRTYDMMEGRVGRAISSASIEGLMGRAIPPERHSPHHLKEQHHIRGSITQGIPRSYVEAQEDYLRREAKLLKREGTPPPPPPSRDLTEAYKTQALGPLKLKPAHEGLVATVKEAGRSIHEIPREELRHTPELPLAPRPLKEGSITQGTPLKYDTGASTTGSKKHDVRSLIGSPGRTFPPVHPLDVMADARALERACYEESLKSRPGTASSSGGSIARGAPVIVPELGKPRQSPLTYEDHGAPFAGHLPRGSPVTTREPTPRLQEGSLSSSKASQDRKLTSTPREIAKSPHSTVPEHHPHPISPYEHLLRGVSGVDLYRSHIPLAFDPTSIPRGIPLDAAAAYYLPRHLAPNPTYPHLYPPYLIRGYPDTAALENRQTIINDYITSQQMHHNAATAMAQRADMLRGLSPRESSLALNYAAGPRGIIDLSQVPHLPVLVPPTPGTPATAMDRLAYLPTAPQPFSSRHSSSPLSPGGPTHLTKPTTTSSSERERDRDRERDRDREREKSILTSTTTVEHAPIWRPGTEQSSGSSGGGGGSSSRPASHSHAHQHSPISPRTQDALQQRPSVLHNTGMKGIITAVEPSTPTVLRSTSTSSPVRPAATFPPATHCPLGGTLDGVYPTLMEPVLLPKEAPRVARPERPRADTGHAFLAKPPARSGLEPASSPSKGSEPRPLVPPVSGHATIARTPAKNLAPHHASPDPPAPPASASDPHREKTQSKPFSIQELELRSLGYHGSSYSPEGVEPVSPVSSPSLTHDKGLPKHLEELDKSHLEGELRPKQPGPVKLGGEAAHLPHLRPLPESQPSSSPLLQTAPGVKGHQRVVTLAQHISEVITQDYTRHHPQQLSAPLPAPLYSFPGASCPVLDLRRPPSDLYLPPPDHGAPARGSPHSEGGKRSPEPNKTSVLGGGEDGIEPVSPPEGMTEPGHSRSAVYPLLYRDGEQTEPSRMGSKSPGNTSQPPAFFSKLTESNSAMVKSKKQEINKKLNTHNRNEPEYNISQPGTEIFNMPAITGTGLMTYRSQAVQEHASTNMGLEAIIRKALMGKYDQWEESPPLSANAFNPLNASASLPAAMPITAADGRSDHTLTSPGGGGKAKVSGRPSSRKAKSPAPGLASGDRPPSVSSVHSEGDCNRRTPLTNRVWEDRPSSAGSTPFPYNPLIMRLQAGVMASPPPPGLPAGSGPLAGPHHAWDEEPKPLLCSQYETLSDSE

DLD-1 [5] = assay: Inhibition of doxycycline induced TDP-43 2KQ mutant anisosomes formation in human DLD-1 cells expressing TDP-43 2KQ mutant anisosomes at 10 uM incubated for 24 hrs by fluorescence imaging analysis; type: cell-based
How it was run: (§4)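 Stable lentivirally transduced DLD1 (single-cell clones sorted by fluorescence) or U2OS lines expressing inducible TDP-43 anisosomes; plated 4000 cells/well, overnight, then compound 24 h; cells fixed, fluorescent anisosomes imaged on ImageExpress HTai and anisosome number per cell quantified.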

U2OS = assay: Inhibition of doxycycline induced TDP-43 2KQ mutant anisosomes formation in human U2OS cells expressing TDP-43 2KQ mutant anisosomes at 10 uM incubated for 24 hrs by fluorescence imaging analysis; type: cell-based; how it was run: as §4
SH-SY5Y = assay: Inhibition of TDP-43 2KQ mutant in human SH-SY5Y cells assessed a splicing changes in cryptic STMN2 mRNA at 10 uM incubated for 24 hrs by qPCR analysis; type: cell-based; how it was run: as §1
DLD-1 [6] = assay: Inhibition of sodium arsenite stimulated human DLD-1 cells assessed as change in nucleolus morphology at 10 uM incubated for 24 hrs followed by sodium arsenite stimulation for 1 hr by NPM1 staining based immunostaining analysis; type: functional, cell-based; how it was run: as §2

Row | Structure (SMILES) | inhibition [1] | inhibition (DLD-1 [2]) | inhibition [3] | inhibition [4] | inhibition (DLD-1 [5]) | inhibition (U2OS) | inhibition (SH-SY5Y) | inhibition (DLD-1 [6])
1 | COc1ccc(S(=O)(=O)NCC(c2ccco2)S(=O)(=O)c2cccs2)cc1F (centres undefined) | inactive | inactive |  |  |  |  |  | 
2 | COc1ccc(NC(=O)Cn2c(SCc3ccc(F)cc3)nc3cccnc32)cc1OC | inactive | inactive | inactive | Active |  |  |  | 
3 | COc1ccc2[nH]c(=O)c3c(c2c1)OC(C)(C)C=C3 | inactive | inactive | Dose-Dependent Effect | inactive | Active | Active |  | 
4 | Cc1ccc(CCNc2ncnc3onc(C)c23)cc1 | inactive | inactive |  |  | inactive | inactive | Active | 
5 | C=C1C(=O)O[C@H]2C3=C(C)CCC[C@]3(C)C(=O)C[C@@H]12 | inactive | Active | Active | Active | Active | Active |  | Active
